Data: article PMC12138107 (Acta Pharmaceutica Sinica. B, 2025)

Test system: L02 cells
Assay: In vitro cytotoxicity assay on normal L02 cells
Type: cell-based
Settings: 10 μmol/L, 24 h, CCK8
Procedure, shortened: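 L02 cells grown in DMEM with 10% FBS and 1% penicillin-streptomycin at 37 °C, 5% CO2. Seeded at 5 × 10^3 cells/well, then 24 h before test compound at 10 μmol/L was added for another 24 h. Medium removed, 10% CCK8 added for 1 h at 37 °C. Absorbance read and viability calculated.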

COc1nc(OCc2cccc(-c3ccccc3)c2C)ccc1CNCCNC(C)=O [BMS-202]
Cytotoxicity on normal L02 cells: obvious cytotoxicity
